Measurements as given in ChEMBL document CHEMBL1157096, “Bioactive metabolites from cultures of basidiomycete Favolaschia tonkinensis” (J Nat Prod, 2010).
Values after ≈ are worked out from the molar mass of the structure shown.

Key:
Candida albicans = test: Antifungal activity against Candida albicans; assay type: functional, organism-based
How it was run: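 Candida albicans tested by resazurin microplate assay, with IC50 in µg/mL.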

KB = test: Cytotoxicity against human KB cells by resazurin microplate assay; assay type: functional, cell-based
How it was run: (§1)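 Resazurin microplate assay on KB (oral human epidermoid carcinoma), MCF-7 (human breast cancer) and NCI-H187 (human small-cell lung cancer) cells, with IC50 in µg/mL.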

NCI-H187 = test: Cytotoxicity against human NCI-H187 cells by resazurin microplate assay; assay type: functional, cell-based; how it was run: as §1
MCF7 = test: Cytotoxicity against human MCF7 cells by resazurin microplate assay; assay type: functional, cell-based; how it was run: as §1
Plasmodium falciparum [1] = test: Antimalarial activity against Plasmodium falciparum K1 assessed as [G-3H]hypoxanthine uptake after 24 hrs by scintillation counting; assay type: functional, organism-based; conditions: K1, 24 h
How it was run: (§2)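 Plasmodium falciparum strain K1 tested by microculture radioisotope technique, with IC50 in µg/mL.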

Vero = test: Cytotoxicity against african green monkey Vero cells by green fluorescent protein assay; assay type: cell-based; conditions: Chlorocebus sabaeus
How it was run: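 Vero (African green monkey kidney fibroblast) cytotoxicity measured by green fluorescent protein (GFP)-based method.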

Plasmodium falciparum [2] = test: Antimalarial activity against Plasmodium falciparum K1; assay type: functional, organism-based; how it was run: as §2

| SMILES | IC50 (Candida albicans) [µg/mL] | IC50 (KB) [µg/mL] | IC50 (NCI-H187) [µg/mL] | IC50 (MCF7) [µg/mL] | IC50 (Plasmodium falciparum [1]) [µg/mL] | IC50 (Vero) [µg/mL] | IC50 (Plasmodium falciparum [2]) [µg/mL] |
| --- | --- | --- | --- | --- | --- | --- | --- |
| NC(=O)c1ccc2c(c1)C=C/C(=C\Cl)CO2 | > 50 | 12.1 (≈ 51.6 µM) | > 50 | > 50 | > 10 | > 50 |  |
| C[C@H]1[C@@H](O)O[C@@H]2O[C@@]3(C)CC[C@H]4[C@H](C)CC[C@@H]1[C@@]24OO3 [ARTENIMOL] |  |  |  |  | 0.0011 (≈ 0.00387 µM) |  |  |
| CO/C=C(/C(=O)OC)[C@H](C)[C@H](/C=C/c1ccccc1)OC | 0.76 (≈ 2.62 µM) | 5.48 (≈ 18.9 µM) | 15.1 (≈ 52 µM) | > 50 |  | 39.2 (≈ 135 µM) | 3 (≈ 10.3 µM) |
| CO/C=C(/C(=O)OC)[C@H](C)[C@H](/C=C/c1ccc(Cl)c(OC)c1)OC [(-)-OUDEMANSIN B] | 0.89 (≈ 2.51 µM) | 0.73 (≈ 2.06 µM) | 0.02 (≈ 0.0564 µM) | 27.8 (≈ 78.5 µM) |  | 14.3 (≈ 40.2 µM) | 0.4 (≈ 1.13 µM) |
| O=C(O)c1ccc2c(c1)C=C/C(=C\Cl)CO2 | > 50 | 0.78 (≈ 3.3 µM) | 11.7 (≈ 49.3 µM) | > 50 | > 10 | > 50 |  |
| CO\C=C(C(=O)OC)/C(C)=C(\C=C\c1ccc(Cl)c(OC)c1)OC [9-METHOXYSTROBILURIN B] | 0.22 (≈ 0.624 µM) | 5.45 (≈ 15.4 µM) | 0.4 (≈ 1.13 µM) | 4.86 (≈ 13.8 µM) | 0.3 (≈ 0.85 µM) | 7.91 (≈ 22.4 µM) |  |
| COc1cccc2c1C(=O)c1c(O)c3c(c(O)c1C2=O)C[C@@](O)(C(=O)CO)C[C@@H]3O[C@H]1C[C@H](N)[C@H](O)[C@H](C)O1 [DOXORUBICIN] |  | 0.25 (≈ 0.46 µM) | 0.04 (≈ 0.0736 µM) | 0.57 (≈ 1.05 µM) |  |  |  |
| Cc1c2ccncc2c(C)c2c1[nH]c1ccccc12 [ELLIPTECINE] |  | 0.45 (≈ 1.83 µM) | 0.68 (≈ 2.76 µM) |  |  | 1.18 (≈ 4.79 µM) |  |
| CO\C=C(C(=O)OC)/C(C)=C(\C=C\c1ccc2c(c1)OC(C)(C)[C@@H](OCC=C(C)C)CO2)OC | 0.5 (≈ 1.06 µM) | 14.3 (≈ 30.3 µM) | 0.36 (≈ 0.762 µM) | 15.4 (≈ 32.6 µM) | 0.03 (≈ 0.0635 µM) | 24 (≈ 50.7 µM) |  |
| C[C@@H]1[C@H](O)[C@@H](C)/C=C/C=C/C=C/C=C/C=C/C=C/C=C/[C@H](O[C@@H]2O[C@H](C)[C@@H](O)[C@H](N)[C@@H]2O)C[C@@H]2O[C@](O)(C[C@@H](O)C[C@@H](O)[C@H](O)CC[C@@H](O)C[C@@H](O)CC(=O)O[C@H]1C)C[C@H](O)[C@H]2C(=O)O [AMPHOTERICIN B] | 0.07 (≈ 0.0758 µM) |  |  |  |  |  |  |
| CO\C=C(C(=O)OC)/C(C)=C(\C=C\c1ccccc1)OC [9-METHOXYSTROBILURIN A] | 0.06 (≈ 0.208 µM) | 1.39 (≈ 4.82 µM) | 1.57 (≈ 5.44 µM) | 12.4 (≈ 43.1 µM) | 0.39 (≈ 1.35 µM) | 21.3 (≈ 73.8 µM) |  |
